bovine MsrA act = bovine methionine sulfoxide reductase A activation. 0.3% of 360,000 active. purified bovine MsrA, absorbance read-out. activation, % at 10.6 µM; in the data active = activation above about 7.5%
NR1D1 modulator = modulates human Rev-erb alpha binding to DNA. P20393. Rev-erbα–FITC-DNA binding, fluorescence polarization, 90 min. activity, % at 10 µM. 0.79% of 370,000 active. AID 1259318;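 active = activity above about 14%, limit read from the data; passing the limit was not always enough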
sPLA2-III inh = Inhibits HGIII-sPLA2 liposome hydrolysis, primary screen; QFRET BODIPY PC-A2 liposome hydrolysis, fluorescence; 0.56% of 370,000 active; Q9NZ20; inhibition, % at 12.2 µM;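 active = inhibition above mean plus 3 SD of compounds lying within the high and low control bounds, cut at about 19% in these data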
Target sequence (Q9NZ20 whole entry, looked up): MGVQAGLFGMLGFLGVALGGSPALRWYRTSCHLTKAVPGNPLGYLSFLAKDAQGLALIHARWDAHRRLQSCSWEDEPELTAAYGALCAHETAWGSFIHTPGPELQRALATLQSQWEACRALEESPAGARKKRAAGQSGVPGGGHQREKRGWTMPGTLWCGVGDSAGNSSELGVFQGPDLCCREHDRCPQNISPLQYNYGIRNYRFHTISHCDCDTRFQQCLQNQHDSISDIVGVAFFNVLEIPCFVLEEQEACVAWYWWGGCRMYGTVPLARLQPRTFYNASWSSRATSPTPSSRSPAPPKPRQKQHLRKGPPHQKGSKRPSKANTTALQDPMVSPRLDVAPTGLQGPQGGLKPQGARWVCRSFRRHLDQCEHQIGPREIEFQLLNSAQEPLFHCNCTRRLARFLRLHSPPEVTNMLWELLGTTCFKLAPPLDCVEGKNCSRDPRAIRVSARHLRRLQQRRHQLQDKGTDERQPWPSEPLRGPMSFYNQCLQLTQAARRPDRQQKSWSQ
ARFGAP1 inhibitor = inhibits rat ARF GTPase activating protein 1. Arfgap1-stimulated ARF1 GTP hydrolysis, GDP FP detection. inhibition, % at 16.5 µM. Q62848. 0.26% of 360,000 active;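 active = inhibition above a per-plate limit, mean inhibition of low control wells plus 3 SD, cut at about 25% in these data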
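Assay system: Rat Arfgap1 GAP domain (His6, aa 1-136), purified enzyme | Buffer or medium: HEPES 25 mM pH 7.5, NaCl 150 mM, MgCl2, DTT | Schedule: GTP hydrolysis reaction 2 h at 25 °C | Signal: FP of antibody-bound GDP Alexa 633 tracer, ex 620/em 688 nm | Measure: Percent inhibition of Arfgap1-stimulated GTP hydrolysis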
MsrA inhibitor = inhibits bovine methionine sulfoxide reductase A | purified bovine MsrA, absorbance read-out | inhibition, % at 15.5 µM | 0.75% of 360,000 active | AID 651718; in the data active = inhibition above about 4.5%
ASAP1 GAP inh = inhibitors of human ASAP1 ArfGAP activity; ASAP1-stimulated ARF1 GTP hydrolysis, GDP FP detection; 0.19% of 360,000 active; Q9ULH1; AID 624377; inhibition, % at 16.5 µM; in the data active = inhibition above about 25%
ASAP1 GAP conf = ASAP1 inhibition confirmed; AID 624431; shares compounds with ASAP1 GAP inh; ASAP1-stimulated Arf1 GTPase, GDP fluorescence polarization; inhibition, % at 16.5 µM; 37% of 620 active;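 active = mean inhibition over triplicates exceeds the hit threshold derived for the earlier primary screening run, cut at about 25% in these data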
Numbers stand for hits; 0 = inactive; - = not tested or not shown. Sampled rows, rich in hits. Any-hit rate of the full collection: about 2.7%.

SMILES | bovine MsrA act | NR1D1 modulator | sPLA2-III inh | ARFGAP1 inhibitor | MsrA inhibitor | ASAP1 GAP inh | ASAP1 GAP conf
CC(=O)c1cccc(NC(=O)CSc2ccc(-c3ccc4c(c3)OCO4)nn2)c1 | 0 | 0 | 0 | 0 | 0 | 25 | 54
CCN(CC)c1ccc(/C=N/O)cc1 | 0 | 0 | 0 | 0 | 0 | 0 | -
NS(=O)(=O)c1ccc(NC(=O)COC(=O)CNC(=O)C23CC4CC(CC(C4)C2)C3)cc1 | 0 | 0 | 0 | 0 | 0 | 0 | -
O=C(Nc1ccn(CCCN(CCCn2ccc(NC(=O)OCc3ccccc3)nc2=O)CCc2cc3ccccc3[nH]2)c(=O)n1)OCc1ccccc1 | 0 | 0 | 0 | 0 | 0 | 30 | 0
COc1ccc(N2C(=O)[C@@H]3[C@H](C2=O)[C@H]2c4ccccc4C=CN2[C@@H]3C(C)=O)cc1 | 0 | 0 | 0 | 0 | 0 | 49.2 | 0
COC(=O)C[C@@H]1CC[C@@H]2[C@H](COc3ccc(NC(=O)c4ccc(F)c(F)c4)cc3C(=O)N2C)O1 | - | 0 | 0 | - | - | - | -
CCS(=O)(=O)Nc1cccc(-c2ccc3nnc(C)n3n2)c1 | - | 0 | 0 | 0 | 0 | 0 | -
CN(C)c1ccc2nc3ccc(=O)cc-3sc2c1 | 0 | 0 | 0 | 0 | 0 | 0 | -
O=C(OCc1cn(Cc2ccc(Cl)cc2)nn1)N1CCOCC1 | - | 0 | 0 | - | - | - | -
O=c1c2cc(F)ccc2sn1-c1ccccc1Cl | 0 | 0 | 0 | 0 | 0 | 0 | -
CCOc1ccc(CCNC(=O)c2ccccn2)cc1OCC | - | 0 | 0 | - | - | - | -
CC(=O)NCCn1ccc2ccccc21 | 0 | 0 | 0 | 0 | 0 | 27 | 0
O=C(NCC[C@@H]1CC[C@@H](NS(=O)(=O)Cc2ccccc2)[C@@H](CO)O1)C1CC1 | - | 0 | 0 | 0 | 0 | 26 | 0
Cc1ccc2[nH]c(O)c(N=NC(=O)c3ccc(NS(=O)(=O)c4cccs4)cc3)c2c1 | 0 | 0 | 0 | 0 | 0 | 29 | 0
COc1ccc(Cl)c(-c2cc(C(=O)Nc3ccc(C)c(NS(C)(=O)=O)c3)[nH]n2)c1 | 0 | 0 | 0 | 0 | 0 | 26 | 0
O=C(OC12CCCN(C1)/C(=C/c1ccc(Cl)cc1)C2)c1ccc(F)cc1 (centres undefined) | - | 0 | 0 | - | - | - | -
Cc1nnc2sc(-c3ccc(NC(=O)c4ccc(-c5ccc(Cl)cc5Cl)o4)cc3)nn12 | 0 | 0 | 0 | 0 | 0 | 112 | 55
Cc1ccc(C(=O)N(C)[C@H]2C[C@H]3c4[nH]c5c(-c6ccc7c(c6)OCO7)cccc5c4CCN3C[C@H]2[C@H](C)O)cc1 | - | 0 | 0 | - | - | - | -
O=C(Nc1ccc(NC(=S)NC(=O)c2ccco2)cc1)c1ccc(Br)cc1 | 0 | 0 | 0 | 0 | 0 | 58 | 161
CS(=O)(=O)N(Cc1ccc(Cl)cc1)c1ccc(C(=O)NCc2ccccn2)cc1 | 0 | 0 | 0 | 0 | 0 | 31.1 | 0
Cc1cc2nc(-c3ccc(=O)[nH]c3)n(C)c2cc1C | 0 | 0 | 0 | 0 | 0 | 0 | -
CC1=NN(c2ccccc2)C(=O)C1N=Nc1cccc(O)c1 (centres undefined) | 0 | 0 | 0 | 0 | 0 | 29 | 0
N#Cc1cc2ccc(N3CCOCC3)cc2cc1C#N | 0 | 0 | 0 | 0 | 0 | 29.5 | 0
c1ccc(-c2c[nH]c3cccc(-c4cc5ccccc5o4)c23)cc1 | - | 0 | 0 | - | - | - | -
CC1CCCC(C)N1C(=O)COC(=O)CCC(=O)c1ccc(F)cc1 (centres undefined) | 0 | 0 | 0 | 0 | 0 | 29 | 0
SMILES | bovine MsrA act | NR1D1 modulator | sPLA2-III inh | ARFGAP1 inhibitor | MsrA inhibitor | ASAP1 GAP inh | ASAP1 GAP conf
FC(F)(F)c1cc(-c2ccco2)nc(-n2nc(C(F)(F)F)cc2C2CC2)n1 | 0 | 0 | 0 | 0 | 0 | 0 | -
CC(C)c1cc(C(=O)NCCc2cccs2)c(N)s1 | - | 0 | 0 | 0 | 0 | 0 | -
C[C@@H]1C[C@H](O)CCCCCC(=O)Cc2cc(O)cc(O)c2C(=O)O1 | - | 0 | 0 | - | - | - | -
C=CCN1[C@@H](Cc2ccccc2)COc2cccc(N3CCCC3)c2S1(=O)=O | - | 0 | 0 | - | - | - | -
C[C@@H]1CN(c2ccc(N3CCN(C(=O)OC(C)(C)C)C[C@H]3C)cc2C#N)CCN1Cc1ccccc1 | - | 0 | 0 | 0 | 0 | 0 | -
CCOC(=O)CC[C@@H]1CC[C@]2(CCCN(C(=O)C3CCCC3)C2)O1 | - | 0 | 0 | - | - | - | -
